# Data taken from ChEMBL document CHEMBL1135423, “Acyl-protected hydroxylamines as spin label generators for EPR brain imaging” (J Med Chem, 2002).
# What was measured:
# Type in all cases: ADME, organism-based
# Mus musculus [1] = assay: Biodistribution of compound (oxidized form) in spleen tissue, animals were sacrificed 10 minutes after dosing, in DMSO solution; settings: in vivo
# How it was run: (§1)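 In female C3H HenMTV⁻ mice (6-8 weeks, 22-25 g; three per time point), compound was injected ip as 500 µL of 40 mM solution. Animals were killed 10 or 60 min later. Brain, heart, liver, kidney, spleen and blood were removed and each homogenized in ice-cold PBS. Nitroxide (oxidized form) was quantified by EPR signal intensity in the half of each homogenate not treated with ferricyanide.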
# Mus musculus [2] = assay: Biodistribution in mice as total concentration of both oxidized and reduced forms in spleen and animals were sacrificed 10 minutes after ip dosing, in DMSO solution; settings: in vivo
# How it was run: (§2)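 Female C3H HenMTV⁻ mice (6-8 weeks old, 22-25 g; three per time point) were given an ip injection of 500 µL of 40 mM compound. They were euthanized at 10 or 60 min. Brain, heart, liver, kidney, spleen and blood were excised and each homogenized in ice-cold PBS. One half of each homogenate received K₃[Fe(CN)₆] (final 1 mM) to oxidize hydroxylamine to nitroxide. Total nitroxide plus hydroxylamine was read from EPR signal intensity.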
# Mus musculus [3] = assay: Biodistribution of compound (total concentration of both oxidized and reduced forms) in heart tissues, animals were sacrificed 60 minutes after dosing, in DMSO; settings: in vivo, 1 h
# How it was run: (§3)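 Female C3H HenMTV⁻ mice (6-8 weeks old, 22-25 g; three per time point) got one i.p. injection of 500 µL of 40 mM compound. They were euthanized at 10 or 60 min. Organs and blood were excised and homogenized separately in ice-cold PBS. One half of each homogenate received K₃[Fe(CN)₆] (final 1 mM) to oxidize hydroxylamine. Total nitroxide plus hydroxylamine was quantified by EPR signal intensity.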
# Mus musculus [4] = assay: Biodistribution in mice as total concentration of both oxidized and reduced forms in liver and animals were sacrificed 10 minutes after ip administration in DMSO solution; settings: in vivo; how it was run: as §2
# Mus musculus [5] = assay: Biodistribution of compound (oxidized form) in kidney tissue, animals were sacrificed 60 minutes after dosing, in DMSO solution; settings: in vivo, 1 h; how it was run: as §1
# Mus musculus [6] = assay: Biodistribution of compound (oxidized form) in blood tissues, animals were sacrificed 60 minutes after dosing, in DMSO solution; settings: in vivo, 1 h; how it was run: as §1
# Mus musculus [7] = assay: Biodistribution of compound (oxidized form) in blood tissue, animals were sacrificed 10 minutes after dosing, in DMSO solution; settings: in vivo; how it was run: as §1
# Mus musculus [8] = assay: Biodistribution of compound (oxidized form) in liver tissues, animals were sacrificed 60 minutes after dosing, in DMSO solution; settings: in vivo, 1 h; how it was run: as §1
# Mus musculus [9] = assay: Biodistribution of compound (oxidized form) in brain tissue, animals were sacrificed 10 minutes after dosing, in DMSO sol.; settings: in vivo; how it was run: as §1
# Mus musculus [10] = assay: Biodistribution of compound (total concentration of both oxidized and reduced forms) in liver tissues, animals were sacrificed 60 minutes after dosing, in DMSO; settings: in vivo, 1 h; how it was run: as §3
# Mus musculus [11] = assay: Biodistribution of compound (oxidized form) in heart tissue, animals were sacrificed 60 minutes after dosing, in DMSO solution; settings: in vivo, 1 h; how it was run: as §1
# Mus musculus [12] = assay: Biodistribution of compound (total concentration of both oxidized and reduced forms) in heart tissues, animals were sacrificed 10 minutes after dosing, in DMSO; settings: in vivo; how it was run: as §3
# Mus musculus [13] = assay: Biodistribution of compound (oxidized form) in kidney tissue, animals were sacrificed 10 minutes after dosing, in DMSO solution; settings: in vivo; how it was run: as §1
# Mus musculus [14] = assay: Biodistribution of compound (total concentration of both oxidized and reduced forms) in kidney tissues, animals were sacrificed 60 minutes after dosing, in DMSO; settings: in vivo, 1 h; how it was run: as §3
# Mus musculus [15] = assay: Biodistribution of compound (oxidized form) in brain tissues, animals were sacrificed 10 minutes after dosing, in DMSO solution; settings: in vivo; how it was run: as §1
# Mus musculus [16] = assay: Biodistribution of compound (oxidized form) in brain tissue, animals were sacrificed 60 minutes after dosing, in DMSO solution; settings: in vivo, 1 h; how it was run: as §1
# Mus musculus [17] = assay: Biodistribution of compound (oxidized form) in spleen tissues, animals were sacrificed 60 minutes after dosing, in DMSO solution; settings: in vivo, 1 h; how it was run: as §1
# Mus musculus [18] = assay: Biodistribution in mice, total concentration of both oxidized and reduced forms in brain tissues, animals were sacrificed 60 minutes after dosing, in DMSO; settings: in vivo, 1 h; how it was run: as §2
# Mus musculus [19] = assay: Biodistribution of compound (total concentration of both oxidized and reduced forms) in spleen tissues, animals were sacrificed 60 minutes after dosing, in DMSO; settings: in vivo, 1 h; how it was run: as §3
# Mus musculus [20] = assay: Biodistribution in mice as total concentration of both oxidized and reduced forms in kidney and animals were sacrificed 10 minutes after ip dosing, in DMSO solution; settings: in vivo; how it was run: as §2
# Mus musculus [21] = assay: Biodistribution in mice as total concentration of both oxidized and reduced forms in blood and animals were sacrificed 10 minutes after ip dosing, in DMSO solution; settings: in vivo; how it was run: as §2
# Mus musculus [22] = assay: Biodistribution of compound (oxidized form) in liver tissue, animals were sacrificed 10 minutes after dosing, in DMSO sol.; settings: in vivo; how it was run: as §1
# Mus musculus [23] = assay: Biodistribution of compound (oxidized form) in heart tissue, animals were sacrificed 10 minutes after dosing, in DMSO sol.; settings: in vivo; how it was run: as §1
# Mus musculus [24] = assay: Biodistribution of compound (total concentration of both oxidized and reduced forms) in blood tissues, animals were sacrificed 60 minutes after dosing, in DMSO; settings: in vivo, 1 h; how it was run: as §3
# Mus musculus [25] = assay: Biodistribution of compound (oxidized form) in kidney tissue, animals were sacrificed 60 minutes after dosing, in DMSO; settings: in vivo, 1 h; how it was run: as §1
# Mus musculus [26] = assay: Biodistribution of compound (total concentration of both oxidized and reduced forms) in kidney tissues, animals were sacrificed 60 minutes after dosing in DMSO; settings: in vivo, 1 h; how it was run: as §3
# Mus musculus [27] = species: Mus musculus; assay: Biodistribution of compound (total concentration of both oxidized and reduced forms) in heart tissues; settings: in vivo; how it was run: as §3
# Mus musculus [28] = assay: Biodistribution of compound (oxidized form) in heart tissue, animals were sacrificed 60 minutes after dosing, in DMSO; settings: in vivo, 1 h; how it was run: as §1
# Mus musculus [29] = species: Mus musculus; assay: Biodistribution of compound (oxidized form) in kidney tissue; settings: in vivo; how it was run: as §1
# Mus musculus [30] = species: Mus musculus; assay: Biodistribution of compound (oxidized form) in liver tissue; settings: in vivo; how it was run: as §1
# Mus musculus [31] = species: Mus musculus; assay: Biodistribution of compound (oxidized form) in blood tissue; settings: in vivo; how it was run: as §1
# Mus musculus [32] = assay: Biodistribution of compound (oxidized form) in brain tissue, animals were sacrificed 60 minutes after dosing, in DMSO; settings: in vivo, 1 h; how it was run: as §1
# Mus musculus [33] = species: Mus musculus; assay: Biodistribution of compound (oxidized form) in spleen tissue; settings: in vivo; how it was run: as §1
# Mus musculus [34] = assay: Biodistribution of compound (total concentration of both oxidized and reduced forms) in spleen tissues, animals were sacrificed 60 minutes after dosing in DMSO; settings: in vivo, 1 h; how it was run: as §3
# Mus musculus [35] = species: Mus musculus; assay: Biodistribution of compound (oxidized form) in heart tissue of mice; settings: in vivo; how it was run: as §1
# Mus musculus [36] = assay: Biodistribution of compound (oxidized form) in blood tissues, animals were sacrificed 60 minutes after dosing, in DMSO; settings: in vivo, 1 h; how it was run: as §1
# Mus musculus [37] = species: Mus musculus; assay: Biodistribution of compound (oxidized form) in brain tissue of mice; settings: in vivo; how it was run: as §1
# Mus musculus [38] = assay: Biodistribution of compound (oxidized form) in spleen tissues, animals were sacrificed 60 minutes after dosing, in DMSO; settings: in vivo, 1 h; how it was run: as §1
# Mus musculus [39] = assay: Biodistribution of compound (oxidized form) in liver tissues, animals were sacrificed 60 minutes after dosing, in DMSO; settings: in vivo, 1 h; how it was run: as §1
# Mus musculus [40] = species: Mus musculus; assay: Biodistribution of compound (total concentration of both oxidized and reduced forms) in kidney; settings: in vivo; how it was run: as §3
# Mus musculus [41] = species: Mus musculus; assay: Biodistribution of compound (total concentration of both oxidized and reduced forms) in blood; settings: in vivo; how it was run: as §3
# Mus musculus [42] = species: Mus musculus; assay: Biodistribution of compound (total concentration of both oxidized and reduced forms) in brain tissues; settings: in vivo; how it was run: as §3
# Mus musculus [43] = species: Mus musculus; assay: Biodistribution of compound (total concentration of both oxidized and reduced forms) in liver; settings: in vivo; how it was run: as §3
# Mus musculus [44] = assay: Biodistribution of compound (total concentration of both oxidized and reduced forms) in brain tissues, animals were sacrificed 60 minutes after dosing, in DMSO; settings: in vivo, 1 h; how it was run: as §3
# Mus musculus [45] = species: Mus musculus; assay: Biodistribution of compound (total concentration of both oxidized and reduced forms) in spleen; settings: in vivo; how it was run: as §3
compound,measurement,setting,value
COC(=O)C1CC(C)(C)N(OC(C)=O)C1(C)C (stereo not drawn),Biodistribution,Mus musculus [1],0 nM (g of tissue)-1
same,Biodistribution,Mus musculus [2],100 nM (g of tissue)-1
same,Biodistribution,Mus musculus [3],25 nM (g of tissue)-1
same,Biodistribution,Mus musculus [4],50 nM (g of tissue)-1
same,Biodistribution,Mus musculus [5],0 nM (g of tissue)-1
same,Biodistribution,Mus musculus [6],0 nM (g of tissue)-1
same,Biodistribution,Mus musculus [7],0 nM (g of tissue)-1
same,Biodistribution,Mus musculus [8],0 nM (g of tissue)-1
same,Biodistribution,Mus musculus [9],2 nM (g of tissue)-1
same,Biodistribution,Mus musculus [10],30 nM (g of tissue)-1
same,Biodistribution,Mus musculus [11],0 nM (g of tissue)-1
same,Biodistribution,Mus musculus [12],100 nM (g of tissue)-1
same,Biodistribution,Mus musculus [13],0 nM (g of tissue)-1
same,Biodistribution,Mus musculus [14],25 nM (g of tissue)-1
same,Biodistribution,Mus musculus [15],0 nM (g of tissue)-1
same,Biodistribution,Mus musculus [16],5 nM (g of tissue)-1
same,Biodistribution,Mus musculus [17],0 nM (g of tissue)-1
same,Biodistribution,Mus musculus [18],25 nM (g of tissue)-1
same,Biodistribution,Mus musculus [19],25 nM (g of tissue)-1
same,Biodistribution,Mus musculus [20],400 nM (g of tissue)-1
same,Biodistribution,Mus musculus [21],100 nM (g of tissue)-1
same,Biodistribution,Mus musculus [22],0 nM (g of tissue)-1
same,Biodistribution,Mus musculus [23],0 nM (g of tissue)-1
same,Biodistribution,Mus musculus [24],25 nM (g of tissue)-1
CC(=O)OCOC(=O)C1CC(C)(C)N(OC(C)=O)C1(C)C (stereo not drawn),Biodistribution,Mus musculus [25],40 nM (g of tissue)-1
same,Biodistribution,Mus musculus [3],250 nM (g of tissue)-1
same,Biodistribution,Mus musculus [26],2500 nM (g of tissue)-1
same,Biodistribution,Mus musculus [27],250 nM (g of tissue)-1
same,Biodistribution,Mus musculus [28],5 nM (g of tissue)-1
same,Biodistribution,Mus musculus [29],50 nM (g of tissue)-1
same,Biodistribution,Mus musculus [30],100 nM (g of tissue)-1
same,Biodistribution,Mus musculus [31],50 nM (g of tissue)-1
same,Biodistribution,Mus musculus [10],250 nM (g of tissue)-1
same,Biodistribution,Mus musculus [32],0 nM (g of tissue)-1
same,Biodistribution,Mus musculus [33],40 nM (g of tissue)-1
same,Biodistribution,Mus musculus [34],150 nM (g of tissue)-1
same,Biodistribution,Mus musculus [35],10 nM (g of tissue)-1
same,Biodistribution,Mus musculus [36],20 nM (g of tissue)-1
same,Biodistribution,Mus musculus [37],0 nM (g of tissue)-1
same,Biodistribution,Mus musculus [38],20 nM (g of tissue)-1
same,Biodistribution,Mus musculus [39],20 nM (g of tissue)-1
same,Biodistribution,Mus musculus [40],2500 nM (g of tissue)-1
same,Biodistribution,Mus musculus [41],750 nM (g of tissue)-1
same,Biodistribution,Mus musculus [42],0 nM (g of tissue)-1
same,Biodistribution,Mus musculus [43],250 nM (g of tissue)-1
same,Biodistribution,Mus musculus [24],400 nM (g of tissue)-1
same,Biodistribution,Mus musculus [44],0 nM (g of tissue)-1
same,Biodistribution,Mus musculus [45],750 nM (g of tissue)-1
